pIC50: −log10 of the molar value. Activity calls are given as the source filed them. The rule behind the calls is not given here.
Key:
A673 [1] = assay: Growth inhibition of human A673 cells assessed as reduction in cell viability after 48 hrs by SRB assay; type: functional; conditions: A673, 48 h
Procedure, shortened: (§1)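 Cells were kept in RPMI-1640 with 5% FBS and 50 μg/mL gentamicin at 37 °C and 5% CO2, and plated at 4,000–6,000 cells/well to adhere overnight. Compounds in DMSO (0.5% v/v final) went to triplicate wells for 48 h. Cells were fixed with 10% TCA, and time-0 plates were fixed at dosing. SRB absorbance was read at 560 nm, with GI50 fitted by non-linear regression for each experiment.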

[2] = Growth inhibition of human SJCRH30 cells assessed as reduction in cell viability after 48 hrs by SRB assay; type: functional; procedure, shortened: as §1
[3] = Growth inhibition of human D283 cells assessed as reduction in cell viability after 48 hrs by SRB assay; type: functional; conditions: D283, 48 h
Procedure, shortened: (§2)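 Cells were grown in IMEM with 5% FBS and 25 μg/mL gentamicin at 37 °C and 5% CO2, then seeded at 4,000–6,000 cells/well overnight. DMSO solutions (0.5% v/v final) were added to triplicate wells for 48 h, and time-0 plates were fixed at addition. Fixation was with TCA; for D283, 20% TCA was added straight into the medium. SRB absorbance at 560 nm gave GI50 by non-linear regression.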

Hep293TT = assay: Growth inhibition of human Hep293TT cells assessed as reduction in cell viability after 48 hrs by SRB assay; type: functional; procedure, shortened: as §1
SK-ES1 = assay: Growth inhibition of human SK-ES-1 cells assessed as reduction in cell viability after 48 hrs by SRB assay; type: functional; conditions: SK-ES1, 48 h; procedure, shortened: as §1
D341 cell line = assay: Growth inhibition of human D341 cells assessed as reduction in cell viability after 48 hrs by SRB assay; type: functional; conditions: D341, 48 h; procedure, shortened: as §2
HCC1806 = assay: Growth inhibition of human HCC1806 cells assessed as reduction in cell viability up to 10 uM after 48 hrs by SRB assay; type: functional, cell-based; procedure, shortened: as §1
Daoy = assay: Growth inhibition of human DaOY cells assessed as reduction in cell viability up to 10 uM after 48 hrs by SRB assay; type: functional, cell-based; procedure, shortened: as §2
[4] = target: T1, Monocarboxylate transporter 1 (Homo sapiens) (UniProt P53985); assay: Inhibition of MCT1 in human A673 cells assessed as reduction in BrPA-induced cytotoxicity at 10 nM by SRB assay; type: cell-based
T1 sequence (whole entry): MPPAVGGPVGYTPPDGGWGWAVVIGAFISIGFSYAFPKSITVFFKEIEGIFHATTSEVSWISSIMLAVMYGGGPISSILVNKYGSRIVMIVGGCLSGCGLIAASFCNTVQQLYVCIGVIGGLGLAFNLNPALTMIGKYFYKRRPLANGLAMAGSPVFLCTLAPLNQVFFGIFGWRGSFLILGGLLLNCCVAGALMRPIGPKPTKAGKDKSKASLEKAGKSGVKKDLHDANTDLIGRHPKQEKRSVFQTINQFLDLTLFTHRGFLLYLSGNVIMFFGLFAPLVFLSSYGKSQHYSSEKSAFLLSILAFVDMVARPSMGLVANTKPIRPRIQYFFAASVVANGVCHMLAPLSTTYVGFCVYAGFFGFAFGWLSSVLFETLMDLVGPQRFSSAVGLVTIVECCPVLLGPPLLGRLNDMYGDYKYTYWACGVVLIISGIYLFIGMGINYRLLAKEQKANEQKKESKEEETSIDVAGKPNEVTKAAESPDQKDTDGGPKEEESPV
Procedure, shortened: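 A-673 cells were grown in RPMI-1640 with 5% FBS. Test compound or AZD3965 was added 1 h before BrPA, with DMSO as the vehicle control. Viability was read by SRB staining after TCA fixation, with absorbance at 560 nm.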

HCT-15 = assay: Cytotoxicity against human HCT15 cells assessed as reduction in cell viability; type: functional, cell-based
HeLa = assay: Cytotoxicity against human HeLa cells assessed as reduction in cell viability; type: functional, cell-based
A2780 = assay: Cytotoxicity against human A2780 cells assessed as reduction in cell viability; type: functional, cell-based
A673 [5] = assay: Growth inhibition of human A673 cells assessed as reduction in cell viability up to 10 uM after 48 hrs by SRB assay; type: functional, cell-based; procedure, shortened: as §1

| Compound | GI50 (A673 [1]) [nM] | GI50 [2] [nM] | GI50 [3] [nM] | GI50 (Hep293TT) [nM] | also measured |
| --- | --- | --- | --- | --- | --- |
| CCCC/C=C\CCCCCCCCCCCc1cc2cc(O)ccc2o1 | 190 | > 10000 | 70 | > 10000 | GI50 (SK-ES1): 120 nM; GI50 (D341 cell line): 20 nM; growth inhibition (GI) (HCC1806): inactive; growth inhibition (GI) (Daoy): inactive; inhibition [4]: Active |
| CCCC/C=C\CCCCCCCCCCC[C@@H]1C[C@]2(O)CC(=O)C[C@H](O1)[C@@H]2O |  |  |  |  | pIC50 (HCT-15): 4.52 to 5.52; pIC50 (HeLa): 4.52 to 5.52; pIC50 (A2780): 4.52 to 5.52 |
| Cc1[nH]nc(C(F)(F)F)c1Cc1sc2c(c1C(=O)N1C[C@](C)(O)CO1)c(=O)n(C)c(=O)n2C(C)C |  |  |  |  | inhibition [4]: Active; growth inhibition (GI) (A673 [5]): inactive |
| CCCC/C=C\CCCCCCCCC[C@H](O)C[C@]1(O)CC(=O)C=C[C@H]1O | 650 | 240 | 410 | 500 |  |
| CCCC/C=C\CCCCCCCCCCC[C@H](O)C[C@]1(O)CC(=O)C=C[C@H]1O | 580 | 180 | 400 | 390 |  |
| CCCC/C=C\CCCCCCCCC[C@H](O)Cc1cc(O)ccc1O | 160 | 170 | 80 | 1020 |  |
| CCCC/C=C\CCCCCCCCCCC[C@H](O)Cc1cc(O)ccc1O | 320 | 120 | 240 | 700 |  |

— ChEMBL document CHEMBL4613254, “Using the Cancer Dependency Map to Identify the Mechanism of Action of a Cytotoxic Alkenyl Derivative from the Fruit of Choerospondias axillaris” (J Nat Prod, 2020)
